Experimental data: ChEMBL document CHEMBL1833822, “Efficient synthesis of apricoxib, CS-706, a selective cyclooxygenase-2 inhibitor, and evaluation of inhibition of prostaglandin E2 production in inflammatory breast cancer cells” (2011)

Legend:
Assay type in all cases: functional
[1] = Inhibition of sodium arachidonate-induced PGE2 production in human SUM190 cells assessed as PGE2 level per 1000 cells at 10 uM preincubated for 2 hrs before sodium arachidonate challenge measured after 2 hrs by competitive EIA (reference value: 6.43 +/- 1.87 pg/mL)
In short: (§1)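 Cells seeded in triplicate, grown at 37°C, 5% CO2 to 80% confluence, washed with PBS, then given fresh medium with inhibitor (0.1, 1, 10 μM) or DMSO vehicle. After 2 h preincubation at 37°C, sodium arachidonate was added to 10 μM final for 2 h more. Supernatant PGE2 was measured by competitive EIA and normalized to trypsinized cell count (pg/mL/1000 cells). Three runs, mean ± SD.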

SUM149PT [2] = test: Inhibition of sodium arachidonate-induced PGE2 production in human SUM149 cells at 100 nM preincubated for 2 hrs before sodium arachidonate challenge measured after 2 hrs by competitive EIA; in short: as §1
SUM149PT [3] = test: Inhibition of sodium arachidonate-induced PGE2 production in human SUM149 cells at 10 uM preincubated for 2 hrs before sodium arachidonate challenge measured after 2 hrs by competitive EIA; in short: as §1
SUM149PT [4] = test: Inhibition of sodium arachidonate-induced PGE2 production in human SUM149 cells assessed as PGE2 level per 1000 cells at 10 uM preincubated for 2 hrs before sodium arachidonate challenge measured after 2 hrs by competitive EIA (reference value: 3.15 +/- 0.19 pg/mL); in short: as §1
SUM149PT [5] = test: Inhibition of sodium arachidonate-induced PGE2 production in human SUM149 cells assessed as PGE2 level per 1000 cells at 0.1 uM preincubated for 2 hrs before sodium arachidonate challenge measured after 2 hrs by competitive EIA (reference value: 3.15 +/- 0.19 pg/mL); in short: as §1
[6] = Inhibition of sodium arachidonate-induced PGE2 production in human SUM190 cells assessed as PGE2 level per 1000 cells at 1 uM preincubated for 2 hrs before sodium arachidonate challenge measured after 2 hrs by competitive EIA (reference value: 6.43 +/- 1.87 pg/mL); in short: as §1
SUM149PT [7] = test: Inhibition of sodium arachidonate-induced PGE2 production in human SUM149 cells assessed as PGE2 level per 1000 cells at 1 uM preincubated for 2 hrs before sodium arachidonate challenge measured after 2 hrs by competitive EIA (reference value: 3.15 +/- 0.19 pg/mL); in short: as §1
SUM149PT [8] = test: Inhibition of sodium arachidonate-induced PGE2 production in human SUM149 cells at 1 uM preincubated for 2 hrs before sodium arachidonate challenge measured after 2 hrs by competitive EIA; in short: as §1
[9] = Inhibition of sodium arachidonate-induced PGE2 production in human SUM190 cells assessed as PGE2 level per 1000 cells at 0.1 uM preincubated for 2 hrs before sodium arachidonate challenge measured after 2 hrs by competitive EIA (reference value: 6.43 +/- 1.87 pg/mL); in short: as §1

SMILES: CCOc1ccc(-c2cc(C)cn2-c2ccc(S(N)(=O)=O)cc2)cc1 [APRICOXIB]
- Activity [1]: 0.22 pg/mL
- inhibition at 0.1 µM (SUM149PT [2]): 70%
- inhibition at 10 µM (SUM149PT [3]): 97%
- Activity (SUM149PT [4]): 0.11 pg/mL
- Activity (SUM149PT [5]): 0.97 pg/mL
- Activity [6]: 0.5 pg/mL
- Activity (SUM149PT [7]): 0.28 pg/mL
- inhibition at 1 µM (SUM149PT [8]): 91%
- Activity [9]: 2.1 pg/mL

SMILES: Cc1ccc(-c2cc(C(F)(F)F)nn2-c2ccc(S(N)(=O)=O)cc2)cc1 [CELECOXIB]
- Activity [1]: 0.18 pg/mL
- Activity (SUM149PT [4]): 0.13 pg/mL
- Activity (SUM149PT [5]): 1.19 pg/mL
- Activity [6]: 0.81 pg/mL
- Activity (SUM149PT [7]): 0.43 pg/mL
- Activity [9]: 2.87 pg/mL
